# Laboratory results taken from ChEMBL document CHEMBL1156975, “Discovery and SAR of potent, orally available 2,8-diaryl-quinoxalines as a new class of JAK2 inhibitors” (Bioorg Med Chem Lett, 2010).
# Biological target: T1, Tyrosine-protein kinase JAK3 (Homo sapiens, UniProt P52333)
# T1 sequence (P52333 whole entry): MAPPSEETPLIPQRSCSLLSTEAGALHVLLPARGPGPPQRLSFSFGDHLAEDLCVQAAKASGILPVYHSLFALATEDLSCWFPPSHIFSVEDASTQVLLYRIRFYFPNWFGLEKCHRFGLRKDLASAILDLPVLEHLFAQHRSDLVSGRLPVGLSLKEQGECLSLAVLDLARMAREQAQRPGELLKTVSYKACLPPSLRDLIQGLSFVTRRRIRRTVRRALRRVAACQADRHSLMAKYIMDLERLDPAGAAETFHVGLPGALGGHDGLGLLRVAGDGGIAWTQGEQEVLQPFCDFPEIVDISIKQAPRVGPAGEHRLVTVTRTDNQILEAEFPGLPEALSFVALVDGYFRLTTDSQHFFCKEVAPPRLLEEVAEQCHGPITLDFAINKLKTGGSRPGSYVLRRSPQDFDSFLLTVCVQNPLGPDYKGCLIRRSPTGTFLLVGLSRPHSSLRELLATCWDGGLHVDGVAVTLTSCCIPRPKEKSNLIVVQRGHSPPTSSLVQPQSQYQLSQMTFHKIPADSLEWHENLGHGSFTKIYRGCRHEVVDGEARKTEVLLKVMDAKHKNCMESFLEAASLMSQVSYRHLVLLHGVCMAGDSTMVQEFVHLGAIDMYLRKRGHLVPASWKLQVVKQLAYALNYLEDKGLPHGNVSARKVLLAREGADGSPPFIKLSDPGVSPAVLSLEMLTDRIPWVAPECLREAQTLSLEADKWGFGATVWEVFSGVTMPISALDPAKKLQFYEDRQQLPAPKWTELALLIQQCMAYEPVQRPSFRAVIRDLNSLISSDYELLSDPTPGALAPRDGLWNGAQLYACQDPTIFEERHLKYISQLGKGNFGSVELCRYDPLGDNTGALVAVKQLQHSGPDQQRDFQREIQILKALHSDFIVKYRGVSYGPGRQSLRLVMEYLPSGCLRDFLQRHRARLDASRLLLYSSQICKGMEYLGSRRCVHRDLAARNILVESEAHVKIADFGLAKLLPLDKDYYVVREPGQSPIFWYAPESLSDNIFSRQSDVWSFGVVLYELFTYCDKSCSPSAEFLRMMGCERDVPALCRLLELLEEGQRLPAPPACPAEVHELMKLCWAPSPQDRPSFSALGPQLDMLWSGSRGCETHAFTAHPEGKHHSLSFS
# Conditions: not given
row,IC50,SMILES
1,630 nM,Cc1cc(-c2cnc3cccc(-c4ccc(CN5CCOCC5)c(F)c4)c3n2)ccc1C(=O)N1CCOCC1
2,408 nM,Cc1cc(-c2cccc3ncc(-c4ccc(C(=O)N5CCOCC5)c(C)c4)nc23)ccc1CN1CCOCC1
3,130 nM,Cc1cc(-c2cnc3cccc(-c4cc(F)c(CN5CCOCC5)c(F)c4)c3n2)ccc1C(=O)N1CCOCC1

# Biological target: Tyrosine-protein kinase JAK2 (Homo sapiens, UniProt O60674)
# Sequence (O60674 whole entry): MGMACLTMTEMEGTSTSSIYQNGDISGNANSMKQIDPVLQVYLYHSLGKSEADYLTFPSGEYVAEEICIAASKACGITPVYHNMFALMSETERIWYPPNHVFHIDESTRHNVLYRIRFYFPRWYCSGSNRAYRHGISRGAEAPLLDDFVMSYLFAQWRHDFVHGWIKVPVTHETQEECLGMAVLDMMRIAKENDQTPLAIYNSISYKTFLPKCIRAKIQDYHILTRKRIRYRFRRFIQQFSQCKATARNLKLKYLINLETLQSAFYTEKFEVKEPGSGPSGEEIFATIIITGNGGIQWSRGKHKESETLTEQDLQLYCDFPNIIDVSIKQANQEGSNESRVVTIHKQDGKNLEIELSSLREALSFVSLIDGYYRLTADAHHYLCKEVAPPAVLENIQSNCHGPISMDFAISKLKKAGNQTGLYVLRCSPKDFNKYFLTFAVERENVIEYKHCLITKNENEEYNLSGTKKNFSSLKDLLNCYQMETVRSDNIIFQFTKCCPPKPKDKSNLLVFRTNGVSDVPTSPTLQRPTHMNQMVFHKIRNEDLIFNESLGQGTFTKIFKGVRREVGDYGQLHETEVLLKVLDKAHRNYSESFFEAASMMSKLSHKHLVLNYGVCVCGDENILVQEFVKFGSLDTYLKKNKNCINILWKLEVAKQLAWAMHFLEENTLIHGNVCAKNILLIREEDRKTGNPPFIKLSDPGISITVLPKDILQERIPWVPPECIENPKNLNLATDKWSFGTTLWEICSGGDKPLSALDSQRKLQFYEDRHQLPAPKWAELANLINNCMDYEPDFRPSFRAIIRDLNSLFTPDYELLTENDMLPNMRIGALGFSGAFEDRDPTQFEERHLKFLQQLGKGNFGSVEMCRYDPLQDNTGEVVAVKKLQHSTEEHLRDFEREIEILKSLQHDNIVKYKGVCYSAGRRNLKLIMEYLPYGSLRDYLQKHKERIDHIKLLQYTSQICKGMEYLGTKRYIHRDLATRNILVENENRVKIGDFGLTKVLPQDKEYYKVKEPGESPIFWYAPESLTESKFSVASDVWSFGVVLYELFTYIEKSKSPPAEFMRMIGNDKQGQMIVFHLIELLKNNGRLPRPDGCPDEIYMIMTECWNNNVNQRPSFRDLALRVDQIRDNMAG
# Conditions: not given
row,IC50,SMILES
1,20 nM,COc1cc(-c2cnc3cccc(-c4ccc(C(=O)N5CCOCC5)c(C)c4)c3n2)cc(OC)c1OC
2,20 nM,COc1cc(-c2cnc3cccc(-c4ccc(CN5CCOCC5)c(F)c4)c3n2)cc(OC)c1OC
3,13 nM,COc1cc(-c2cnc3cccc(-c4ccc(CC(=O)N5CCOCC5)cc4)c3n2)cc(OC)c1OC
4,12.5 nM,Cc1cc(-c2cnc3cccc(-c4ccc(CN5CCOCC5)c(F)c4)c3n2)ccc1C(=O)N1CCOCC1
5,3.1 nM,Cc1cc(-c2cnc3cccc(-c4cc(F)c(CN5CCOCC5)c(F)c4)c3n2)ccc1C(=O)N1CCOCC1

# Test system: not listed separately
# Assay: Growth inhibition of human SET2 cells expressing JAK2V617F mutant after 72 hrs by colorimetric WST1 assay
# Assay type: functional
# Conditions: SET-2, 72 h
# Method in brief: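 Megakaryoblastic SET-2 cells were grown in RPMI with 10% FCS, 2 mM L-glutamine and 1% penicillin/streptomycin. Cells were exposed to an 8-point compound concentration range for 72 h. Proliferation was read by WST-1 colorimetric viability, relative to DMSO vehicle controls.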
row,SMILES,GI50
1,COc1cc(-c2cnc3cccc(-c4ccc(CC(=O)N5CCS(=O)(=O)CC5)cc4)c3n2)cc(OC)c1OC,119 nM
2,COc1cc(-c2cnc3cccc(-c4ccc(CC(=O)N5CCOCC5)cc4)c3n2)cc(OC)c1OC,228 nM
3,Cc1cc(-c2cnc3cccc(-c4ccc(CN5CCOCC5)c(F)c4)c3n2)ccc1C(=O)N1CCOCC1,226 nM
4,Cc1cc(-c2cnc3cccc(-c4cc(F)c(CN5CCOCC5)c(F)c4)c3n2)ccc1C(=O)N1CCOCC1,135 nM

# Biological target: Non-receptor tyrosine-protein kinase TYK2 (Homo sapiens, UniProt P29597)
# Sequence (P29597 whole entry): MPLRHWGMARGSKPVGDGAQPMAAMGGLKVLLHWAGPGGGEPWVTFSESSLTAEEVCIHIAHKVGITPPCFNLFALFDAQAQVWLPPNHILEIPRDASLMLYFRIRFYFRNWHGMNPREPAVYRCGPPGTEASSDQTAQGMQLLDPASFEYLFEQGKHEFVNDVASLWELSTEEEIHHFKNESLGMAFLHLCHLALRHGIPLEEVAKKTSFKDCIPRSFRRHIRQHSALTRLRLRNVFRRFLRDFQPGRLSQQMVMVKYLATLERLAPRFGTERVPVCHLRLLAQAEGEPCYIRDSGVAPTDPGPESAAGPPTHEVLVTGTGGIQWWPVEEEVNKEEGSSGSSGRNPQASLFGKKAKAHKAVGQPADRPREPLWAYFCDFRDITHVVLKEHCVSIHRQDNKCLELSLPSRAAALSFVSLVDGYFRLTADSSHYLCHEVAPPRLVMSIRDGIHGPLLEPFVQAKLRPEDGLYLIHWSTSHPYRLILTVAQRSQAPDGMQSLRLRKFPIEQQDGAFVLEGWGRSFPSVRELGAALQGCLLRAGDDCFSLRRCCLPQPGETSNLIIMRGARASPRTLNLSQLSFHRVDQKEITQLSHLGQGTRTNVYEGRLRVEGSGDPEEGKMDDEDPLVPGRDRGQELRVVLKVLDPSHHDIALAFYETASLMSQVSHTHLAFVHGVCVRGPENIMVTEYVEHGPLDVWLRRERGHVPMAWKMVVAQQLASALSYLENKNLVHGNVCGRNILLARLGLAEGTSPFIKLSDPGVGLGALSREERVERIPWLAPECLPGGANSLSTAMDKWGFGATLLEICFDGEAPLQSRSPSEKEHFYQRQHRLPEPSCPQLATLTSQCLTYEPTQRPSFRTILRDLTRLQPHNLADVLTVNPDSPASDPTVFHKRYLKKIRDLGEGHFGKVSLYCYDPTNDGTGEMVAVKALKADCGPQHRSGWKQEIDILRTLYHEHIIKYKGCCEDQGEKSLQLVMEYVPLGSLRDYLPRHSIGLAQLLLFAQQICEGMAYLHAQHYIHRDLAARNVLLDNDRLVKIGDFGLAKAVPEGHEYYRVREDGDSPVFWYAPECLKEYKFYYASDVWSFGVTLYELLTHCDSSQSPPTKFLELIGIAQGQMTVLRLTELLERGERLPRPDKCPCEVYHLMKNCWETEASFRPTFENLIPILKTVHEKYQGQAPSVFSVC
# Assay: Inhibition of recombinant GST tagged TYK2 protein after 60 mins using FITC-Ahx-KKSRGDYMTMQIG-NH2 substrate
# Conditions: not given
row,IC50,SMILES
1,1400 nM,COc1cc(-c2cnc3cccc(-c4ccc(C(=O)N5CCOCC5)c(C)c4)c3n2)cc(OC)c1OC
2,340 nM,COc1cc(-c2cnc3cccc(-c4ccc(CC(=O)N5CCS(=O)(=O)CC5)cc4)c3n2)cc(OC)c1OC
3,2900 nM,COc1cc(-c2cnc3cccc(-c4ccc(C(=O)N5CCOCC5)cc4)c3n2)cc(OC)c1OC
4,2200 nM,COc1cc(-c2cnc3cccc(-c4ccc(CN5CCOCC5)c(F)c4)c3n2)cc(OC)c1OC
5,520 nM,COc1cc(-c2cnc3cccc(-c4ccc(CN5CCS(=O)(=O)CC5)cc4)c3n2)cc(OC)c1OC
6,520 nM,Cc1cc(-c2cnc3cccc(-c4ccc(CN5CCOCC5)c(F)c4)c3n2)ccc1C(=O)N1CCOCC1
7,439 nM,Cc1cc(-c2cccc3ncc(-c4ccc(C(=O)N5CCOCC5)c(C)c4)nc23)ccc1CN1CCOCC1
8,7130 nM,COc1cc(-c2cnc3cccc(-c4ccc(CN5CCOCC5)c(C)c4)c3n2)cc(OC)c1OC
9,120 nM,Cc1cc(-c2cnc3cccc(-c4cc(F)c(CN5CCOCC5)c(F)c4)c3n2)ccc1C(=O)N1CCOCC1

# Biological target: Tyrosine-protein kinase JAK1 (Homo sapiens, UniProt P23458)
# Sequence (P23458 whole entry): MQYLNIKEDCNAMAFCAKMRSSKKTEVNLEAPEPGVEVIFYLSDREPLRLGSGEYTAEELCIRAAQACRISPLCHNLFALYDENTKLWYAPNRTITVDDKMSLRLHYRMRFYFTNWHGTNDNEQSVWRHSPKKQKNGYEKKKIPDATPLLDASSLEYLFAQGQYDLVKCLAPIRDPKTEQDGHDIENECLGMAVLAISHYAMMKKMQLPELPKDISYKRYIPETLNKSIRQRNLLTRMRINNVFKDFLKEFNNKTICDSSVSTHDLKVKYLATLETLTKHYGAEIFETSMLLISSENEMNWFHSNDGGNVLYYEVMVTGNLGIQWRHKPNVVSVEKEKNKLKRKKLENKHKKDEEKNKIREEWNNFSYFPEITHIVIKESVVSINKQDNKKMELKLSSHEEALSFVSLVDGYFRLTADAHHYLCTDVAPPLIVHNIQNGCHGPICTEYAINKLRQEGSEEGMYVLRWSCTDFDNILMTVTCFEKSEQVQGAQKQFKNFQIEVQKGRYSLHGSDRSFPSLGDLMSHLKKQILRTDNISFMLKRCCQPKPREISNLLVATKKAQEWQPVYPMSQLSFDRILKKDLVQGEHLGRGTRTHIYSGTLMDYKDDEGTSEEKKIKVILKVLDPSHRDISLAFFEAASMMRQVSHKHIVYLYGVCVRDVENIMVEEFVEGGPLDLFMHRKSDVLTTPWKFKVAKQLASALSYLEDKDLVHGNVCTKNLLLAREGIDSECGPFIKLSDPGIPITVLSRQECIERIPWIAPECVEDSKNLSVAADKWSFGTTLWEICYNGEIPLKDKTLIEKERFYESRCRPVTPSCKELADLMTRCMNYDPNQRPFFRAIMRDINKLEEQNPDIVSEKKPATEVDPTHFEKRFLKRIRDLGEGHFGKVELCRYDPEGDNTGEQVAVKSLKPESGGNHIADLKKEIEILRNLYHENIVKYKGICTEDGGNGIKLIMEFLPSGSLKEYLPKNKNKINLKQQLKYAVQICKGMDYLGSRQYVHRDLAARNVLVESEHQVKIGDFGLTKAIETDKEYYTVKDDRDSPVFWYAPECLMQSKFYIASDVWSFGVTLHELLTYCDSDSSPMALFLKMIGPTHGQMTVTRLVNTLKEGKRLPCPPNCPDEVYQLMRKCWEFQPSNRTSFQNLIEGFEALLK
# Assay: Inhibition of recombinant GST tagged JAK1 protein after 60 mins using FITC-Ahx-KKSRGDYMTMQIG-NH2 substrate
# Conditions: not given
row,IC50,SMILES
1,460 nM,COc1cc(-c2cnc3cccc(-c4ccc(C(=O)N5CCOCC5)c(C)c4)c3n2)cc(OC)c1OC
2,35 nM,COc1cc(-c2cnc3cccc(-c4ccc(CC(=O)N5CCS(=O)(=O)CC5)cc4)c3n2)cc(OC)c1OC
3,390 nM,COc1cc(-c2cnc3cccc(-c4ccc(C(=O)N5CCOCC5)cc4)c3n2)cc(OC)c1OC
4,250 nM,COc1cc(-c2cnc3cccc(-c4ccc(CN5CCOCC5)c(F)c4)c3n2)cc(OC)c1OC
5,91 nM,COc1cc(-c2cnc3cccc(-c4ccc(CC(=O)N5CCOCC5)cc4)c3n2)cc(OC)c1OC
6,98 nM,COc1cc(-c2cnc3cccc(-c4ccc(CN5CCS(=O)(=O)CC5)cc4)c3n2)cc(OC)c1OC
7,190 nM,Cc1cc(-c2cnc3cccc(-c4ccc(CN5CCOCC5)c(F)c4)c3n2)ccc1C(=O)N1CCOCC1
8,362 nM,Cc1cc(-c2cccc3ncc(-c4ccc(C(=O)N5CCOCC5)c(C)c4)nc23)ccc1CN1CCOCC1
9,1850 nM,COc1cc(-c2cnc3cccc(-c4ccc(CN5CCOCC5)c(C)c4)c3n2)cc(OC)c1OC
10,60 nM,Cc1cc(-c2cnc3cccc(-c4cc(F)c(CN5CCOCC5)c(F)c4)c3n2)ccc1C(=O)N1CCOCC1
